How the values were obtained:
[1] = molecular target: D(1A) dopamine receptor (Rattus norvegicus, UniProt P18901); test: Binding affinity against Dopamine receptor D1 from rat brain corpus striatum membrane
Outline: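 Four to six concentrations of each test agent. IC50 ± SEM obtained by computer-assisted curve fitting; Ki derived from IC50 using the Kd and ligand concentration.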

[2] = molecular target: D(2) dopamine receptor (Rattus norvegicus, UniProt P61169); test: Binding affinity against Dopamine receptor D2 from rat brain corpus striatum membrane
Chain of D(2) dopamine receptor (P61169 whole entry): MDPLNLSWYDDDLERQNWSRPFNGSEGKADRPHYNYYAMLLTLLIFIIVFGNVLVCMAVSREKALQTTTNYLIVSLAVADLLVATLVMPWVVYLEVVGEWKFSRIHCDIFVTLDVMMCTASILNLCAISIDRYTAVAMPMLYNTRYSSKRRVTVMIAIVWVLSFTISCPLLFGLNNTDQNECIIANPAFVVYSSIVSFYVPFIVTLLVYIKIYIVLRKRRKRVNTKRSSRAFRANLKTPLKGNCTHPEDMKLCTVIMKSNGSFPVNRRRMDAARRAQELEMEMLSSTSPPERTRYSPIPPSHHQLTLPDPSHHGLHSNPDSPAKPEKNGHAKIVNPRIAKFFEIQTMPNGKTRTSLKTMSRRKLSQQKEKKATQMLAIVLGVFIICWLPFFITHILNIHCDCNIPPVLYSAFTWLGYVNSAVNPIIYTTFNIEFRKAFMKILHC

Chain of D(1A) dopamine receptor (P18901 whole entry): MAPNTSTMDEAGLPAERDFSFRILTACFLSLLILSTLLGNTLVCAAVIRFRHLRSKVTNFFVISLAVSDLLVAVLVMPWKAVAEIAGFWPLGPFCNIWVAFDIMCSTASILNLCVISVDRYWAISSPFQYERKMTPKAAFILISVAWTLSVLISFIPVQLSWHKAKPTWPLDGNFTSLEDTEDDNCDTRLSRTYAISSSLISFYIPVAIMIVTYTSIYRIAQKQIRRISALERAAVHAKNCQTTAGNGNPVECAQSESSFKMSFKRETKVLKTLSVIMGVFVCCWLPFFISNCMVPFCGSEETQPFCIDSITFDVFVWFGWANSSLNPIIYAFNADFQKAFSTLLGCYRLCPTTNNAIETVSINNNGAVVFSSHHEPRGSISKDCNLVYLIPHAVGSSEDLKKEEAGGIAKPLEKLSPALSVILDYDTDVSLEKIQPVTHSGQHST

Row | Compound | IC50 [1] [nM] | IC50 [2] [nM]
1 | CCCN1CCc2cc(OC)cc3c2[C@H]1Cc1ccc(O)c(O)c1-3 | 3340 | 1.02
2 | CCCN1CCc2cc(F)cc3c2[C@H]1Cc1ccc(O)c(O)c1-3 | 1300 | 0.071
3 | CCCN1CCc2cc(N)cc3c2[C@H]1Cc1ccc2c(c1-3)OCO2 | > 10000 | 704
4 | CCCN1CCc2cc(O)cc3c2[C@H]1Cc1ccc(O)c(O)c1-3 | 1720 | 0.32
5 | CCCN1CCc2cc(Br)cc3c2[C@H]1Cc1ccc(O)c(O)c1-3 | 970 | 0.89
6 | CCCN1CCc2cc(N)cc3c2[C@H]1Cc1ccc(O)c(O)c1-3 | > 10000 | 5.5
7 | CCCN1CCc2cc(F)cc3c2[C@H]1Cc1ccc2c(c1-3)OCO2 | 3100 | 97.6

From ChEMBL document CHEMBL1125019 (J Med Chem, 1990)
